Assay results collected from several papers.
Lines come from different studies, so protocols differ. In brackets after ≈: the same amount, converted by molar mass.
Organism: Staphylococcus epidermidis
Read-out: microbial growth

CCn1cc(C(=O)O)c(=O)c2cc(F)c(N3CCNCC3)cc21  MIC (clinical isolate): 0.2 µg/mL (≈ 0.626 µM)
CNC(C)C1CCC(N)C(OC2C(N)CC(N)C(OC3OCC(C)(O)C(NC)C3O)C2O)O1 (stereo not shown)  MIC (broth dilution): 1 µg/mL (≈ 2.09 µM)
Cc1c2c(nn1C)CSCc1cc(n(C)n1)CSc1cc(c3ccccc3c1)OCCCc1c(C(=O)O)n(C)c3c-2c(Cl)ccc13  MIC50 (broth dilution; clinical isolate): 12.5 µM
CC[C@H]1OC(=O)[C@H](C)[C@@H](O[C@H]2C[C@@](C)(OC)[C@@H](O)[C@H](C)O2)[C@H](C)[C@@H](O[C@@H]2O[C@H](C)C[C@H](N(C)C)[C@H]2O)[C@](C)(O)C[C@@H](C)/C(=N\OCOCCOC)[C@H](C)[C@@H](O)[C@]1(C)O  MIC90 (MRSE; clinical isolate): > 128 µg/mL
Cc1ccc2[nH]nc(-c3nnc(Nc4ccc(Cl)c(Cl)c4)s3)c2c1  MIC (ATCC12228): 187 µg/mL (≈ 498 µM)
CN[C@H](CC(C)C)C(=O)N[C@H]1C(=O)N[C@@H](CC(N)=O)C(=O)N[C@H]2C(=O)N[C@H]3C(=O)N[C@H](C(=O)N[C@H](C(=O)O)c4cc(O)cc(O)c4-c4cc3ccc4O)[C@H](O)c3ccc(c(Cl)c3)Oc3cc2cc(c3O[C@@H]2O[C@H](CO)[C@@H](O)[C@H](O)[C@H]2O[C@H]2C[C@](C)(N)[C@H](O)[C@H](C)O2)Oc2ccc(cc2Cl)[C@H]1O  MIC50 (broth dilution; clinical isolate): 1 µg/mL
Cc1ccc2[nH]nc(-c3nnc(Nc4ccc(F)cc4Cl)s3)c2c1  MIC (ATCC12228): 118 µg/mL (≈ 328 µM)
CN[C@H](CC(C)C)C(=O)N[C@H]1C(=O)N[C@@H](CC(N)=O)C(=O)N[C@H]2C(=O)N[C@H]3C(=O)N[C@H](C(=O)N[C@H](C(=O)O)c4cc(O)cc(O)c4-c4cc3ccc4O)[C@H](O)c3ccc(c(Cl)c3)Oc3cc2cc(c3O[C@@H]2O[C@H](CO)[C@@H](O)[C@H](O)[C@H]2O[C@H]2C[C@](C)(N)[C@H](O)[C@H](C)O2)Oc2ccc(cc2Cl)[C@H]1O  MIC (clinical isolate): 0.78 µg/mL (≈ 0.538 µM)
C=C[C@]1(C)C[C@@H](OC(=O)CS[C@@H]2C[C@H]3CC[C@@H](C2)N3C)[C@]2(C)[C@H](C)CC[C@]3(CCC(=O)[C@H]32)[C@@H](C)[C@@H]1O  MIC90 (clinical isolate): 0.0625 µg/mL (≈ 0.121 µM)
Cc1ccc2[nH]nc(-c3nnc(Nc4ccc(C)c(C)c4)s3)c2c1  MIC (ATCC12228): 172 µg/mL (≈ 512 µM)
